Measurements as given in ChEMBL document CHEMBL1765057, “Pyrazolo[4,3-d]pyrimidine bioisostere of roscovitine: evaluation of a novel selective inhibitor of cyclin-dependent kinases with antiproliferative activity” (J Med Chem, 2011).
Calls of active or inactive are those of the source. The calls are words filed in the database; no cut-off is given here.

Experiments:
MCF7 = assay: Cytotoxicity against human MCF7 cells after 72 hrs by fluoroskan ascent microplate reader analysis; assay type: functional, cell-based; conditions: MCF7, 72 h
Method in brief: (§1)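 Cells were grown in DMEM with 10% FCS and 4 mM glutamine at 37 °C under CO2, then plated at densities suited to each line. Compounds were added as 3-fold dilutions in triplicate for 72 h.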

HBL-100 = assay: Cytotoxicity against human HBL100 cells after 72 hrs by fluoroskan ascent microplate reader analysis; assay type: functional, cell-based; conditions: HBL-100, 72 h; method in brief: as §1
BT-474 = assay: Cytotoxicity against human BT474 cells after 72 hrs by fluoroskan ascent microplate reader analysis; assay type: functional, cell-based; conditions: BT-474, 72 h; method in brief: as §1
U-266 = assay: Cytotoxicity against human U266 cells after 72 hrs by fluoroskan ascent microplate reader analysis; assay type: functional, cell-based; conditions: U-266, 72 h; method in brief: as §1
K562 = assay: Cytotoxicity against human K562 cells after 72 hrs by fluoroskan ascent microplate reader analysis; assay type: functional, cell-based; conditions: K562, 72 h; method in brief: as §1
HL-60 = assay: Cytotoxicity against human HL60 cells after 72 hrs by fluoroskan ascent microplate reader analysis; assay type: functional, cell-based; conditions: HL-60, 72 h; method in brief: as §1
A549 = assay: Cytotoxicity against human A549 cells after 72 hrs by fluoroskan ascent microplate reader analysis; assay type: functional, cell-based; conditions: A549, 72 h; method in brief: as §1
[1] = molecular target: Casein kinase I isoform alpha (Homo sapiens) (UniProt P48729); assay: Inhibition of human recombinant CK1 at 10 uM
Casein kinase I isoform alpha (Homo sapiens), sequence (P48729 2-337 limits assumed): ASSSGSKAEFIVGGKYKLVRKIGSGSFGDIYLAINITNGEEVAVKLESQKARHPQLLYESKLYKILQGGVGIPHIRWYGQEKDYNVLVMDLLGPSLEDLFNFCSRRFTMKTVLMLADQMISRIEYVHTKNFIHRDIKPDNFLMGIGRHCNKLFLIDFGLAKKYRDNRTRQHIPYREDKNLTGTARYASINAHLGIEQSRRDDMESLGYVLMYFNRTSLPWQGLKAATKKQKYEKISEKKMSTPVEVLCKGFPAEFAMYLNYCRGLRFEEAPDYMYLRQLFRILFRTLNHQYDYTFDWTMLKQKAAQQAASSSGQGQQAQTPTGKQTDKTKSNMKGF

[2] = molecular target: Casein kinase II (Homo sapiens) (UniProt P67870+P68400+P19784); assay: Inhibition of human recombinant CK2 at 10 uM; assay type: protein-complex assay
[3] = molecular target: Glycogen synthase kinase-3 alpha (Homo sapiens) (UniProt P49840); assay: Inhibition of human recombinant GSK3A at 10 uM
Glycogen synthase kinase-3 alpha (Homo sapiens), sequence (P49840 2-483 limits assumed): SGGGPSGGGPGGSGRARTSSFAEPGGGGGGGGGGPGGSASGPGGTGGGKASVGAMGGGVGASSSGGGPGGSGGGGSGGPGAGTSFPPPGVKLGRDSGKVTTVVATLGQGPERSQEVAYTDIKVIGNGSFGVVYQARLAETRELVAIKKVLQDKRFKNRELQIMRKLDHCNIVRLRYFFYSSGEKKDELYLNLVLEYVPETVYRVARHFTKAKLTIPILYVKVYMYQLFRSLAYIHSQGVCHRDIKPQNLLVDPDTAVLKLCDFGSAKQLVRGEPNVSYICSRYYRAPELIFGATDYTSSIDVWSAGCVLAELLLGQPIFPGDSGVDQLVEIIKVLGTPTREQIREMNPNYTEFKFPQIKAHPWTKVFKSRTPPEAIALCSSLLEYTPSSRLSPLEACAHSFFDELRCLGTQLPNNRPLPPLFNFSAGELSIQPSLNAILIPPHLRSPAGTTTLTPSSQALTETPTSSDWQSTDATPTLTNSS

[4] = molecular target: Dual specificity mitogen-activated protein kinase kinase 1 (Homo sapiens) (UniProt Q02750); assay: Inhibition of human recombinant MEK1 at 10 uM
Dual specificity mitogen-activated protein kinase kinase 1 (Homo sapiens), sequence (Q02750 whole entry): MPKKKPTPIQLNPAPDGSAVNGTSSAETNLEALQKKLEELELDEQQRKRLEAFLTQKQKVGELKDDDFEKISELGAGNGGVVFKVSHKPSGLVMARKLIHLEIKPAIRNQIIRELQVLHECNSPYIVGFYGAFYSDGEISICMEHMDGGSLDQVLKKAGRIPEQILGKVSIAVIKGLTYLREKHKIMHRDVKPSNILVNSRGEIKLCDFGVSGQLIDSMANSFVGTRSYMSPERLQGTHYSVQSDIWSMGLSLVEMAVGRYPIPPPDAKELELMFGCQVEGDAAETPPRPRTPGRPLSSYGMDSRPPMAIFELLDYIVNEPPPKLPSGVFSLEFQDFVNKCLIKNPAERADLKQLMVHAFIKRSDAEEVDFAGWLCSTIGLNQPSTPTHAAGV

[5] = molecular target: T1, Retinoblastoma-associated protein (Homo sapiens) (UniProt P06400); assay: Inhibition of retinoblastoma protein in human MCF7 cells assessed as reduction of CDK1 level at 2.5 to 40 uM after 24 hrs by immunoblotting; assay type: cell-based
T1 sequence (whole entry): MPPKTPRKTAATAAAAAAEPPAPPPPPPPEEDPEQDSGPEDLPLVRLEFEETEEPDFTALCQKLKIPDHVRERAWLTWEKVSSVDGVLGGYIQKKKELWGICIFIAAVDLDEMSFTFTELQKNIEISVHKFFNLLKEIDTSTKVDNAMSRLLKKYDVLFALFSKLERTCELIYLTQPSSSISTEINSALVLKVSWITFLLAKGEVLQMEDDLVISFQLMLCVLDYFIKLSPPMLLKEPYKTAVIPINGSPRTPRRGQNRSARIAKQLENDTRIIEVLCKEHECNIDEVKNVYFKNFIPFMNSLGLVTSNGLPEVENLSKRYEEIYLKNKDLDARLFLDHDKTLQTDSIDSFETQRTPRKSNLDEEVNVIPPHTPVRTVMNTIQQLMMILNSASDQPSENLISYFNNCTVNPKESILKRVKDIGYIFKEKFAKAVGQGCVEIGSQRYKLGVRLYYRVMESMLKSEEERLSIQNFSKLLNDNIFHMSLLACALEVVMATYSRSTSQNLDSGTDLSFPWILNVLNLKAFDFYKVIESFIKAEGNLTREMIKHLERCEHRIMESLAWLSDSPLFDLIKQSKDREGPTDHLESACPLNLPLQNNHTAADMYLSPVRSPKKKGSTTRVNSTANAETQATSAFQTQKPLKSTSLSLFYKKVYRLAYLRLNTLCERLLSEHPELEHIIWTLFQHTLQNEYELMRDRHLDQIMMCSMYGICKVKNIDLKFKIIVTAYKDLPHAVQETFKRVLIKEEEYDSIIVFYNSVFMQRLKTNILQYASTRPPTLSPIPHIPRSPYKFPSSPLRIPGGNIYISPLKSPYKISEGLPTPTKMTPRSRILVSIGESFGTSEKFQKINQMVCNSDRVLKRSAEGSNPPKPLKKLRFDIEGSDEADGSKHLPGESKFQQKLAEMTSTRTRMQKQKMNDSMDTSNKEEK
Method in brief: (§2)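 Asynchronous, exponentially growing MCF-7 cells were exposed 24 h to a range of concentrations. Total lysates were made in Laemmli buffer, run on SDS-PAGE and blotted to nitrocellulose. Membranes were probed overnight at 4 °C with specific or phosphospecific antibodies (pRb S249/T252, S780, S795, S807/811), with tubulin as loading control and ECL detection.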

[6] = molecular target: T1, Retinoblastoma-associated protein (Homo sapiens); assay: Inhibition of retinoblastoma protein in human MCF7 cells assessed as reduction of CDK6 level at 2.5 to 40 uM after 24 hrs by immunoblotting; assay type: cell-based; method in brief: as §2
[7] = molecular target: T1, Retinoblastoma-associated protein (Homo sapiens); assay: Inhibition of retinoblastoma protein in human MCF7 cells assessed as reduction of cyclin E level at 2.5 to 40 uM after 24 hrs by immunoblotting; assay type: cell-based; method in brief: as §2
[8] = molecular target: T1, Retinoblastoma-associated protein (Homo sapiens); assay: Inhibition of retinoblastoma protein in human MCF7 cells assessed as reduction of cyclin A level at 2.5 to 40 uM after 24 hrs by immunoblotting; assay type: cell-based; method in brief: as §2
RPMI-8226 [9] = assay: Cell cycle arrest in human RPMI8226 cells assessed as decrease in S phase cell population after 24 hrs using propidium iodide and BrdU staining by flow cytometry; assay type: functional, cell-based
Method in brief: (§3)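 Asynchronously growing RPMI-8226 multiple myeloma cells were exposed for 24 h. Cells were double-stained with propidium iodide and BrdU and analysed by flow cytometry for G1, S, G2/M and BrdU-positive fractions. The subG1 population was taken as indicative of apoptosis.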

RPMI-8226 [10] = assay: Cell cycle arrest in human RPMI8226 cells assessed as reduction of actively replicating DNA level at 80 uM after 24 hrs using propidium iodide and BrdU staining by flow cytometry; assay type: functional, cell-based; method in brief: as §3
RPMI-8226 [11] = assay: Cell cycle arrest in human RPMI8226 cells assessed as accumulation at sub-G1 phase after 24 hrs using propidium iodide and BrdU staining by flow cytometry; assay type: functional, cell-based; method in brief: as §3
RPMI-8226 [12] = assay: Induction of apoptosis in human RPMI8226 cells assessed as induction of caspase7 activation at 20 uM after 24 hrs by immunoblot analysis; assay type: functional, cell-based; conditions: in the assay text read “by fluorogenic assay” for “by immunoblot analysis”
Method in brief: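 RPMI-8226 cells were treated continuously for 24 h and lysed in CHAPS extraction buffer (pH 7.4) on ice, then clarified, with protein equalized by Bradford. Lysates were incubated 1 h with 100 μM Ac-DEVD-AMC in PIPES/DTT buffer (pH 7.3), with 100 μM Ac-DEVD-CHO added for negative controls. Fluorescence was read at 355/460 nm.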

[13] = molecular target: Cellular tumor antigen p53 (Homo sapiens) (UniProt P04637); assay: Induction of p53-dependent transcriptional activity in human ARN8 cells assessed as beta-galactosidase activity at 10 to 20 uM after 24 hrs by immunofluorescence assay; assay type: cell-based
Cellular tumor antigen p53 (Homo sapiens), sequence (P04637 whole entry, looked up): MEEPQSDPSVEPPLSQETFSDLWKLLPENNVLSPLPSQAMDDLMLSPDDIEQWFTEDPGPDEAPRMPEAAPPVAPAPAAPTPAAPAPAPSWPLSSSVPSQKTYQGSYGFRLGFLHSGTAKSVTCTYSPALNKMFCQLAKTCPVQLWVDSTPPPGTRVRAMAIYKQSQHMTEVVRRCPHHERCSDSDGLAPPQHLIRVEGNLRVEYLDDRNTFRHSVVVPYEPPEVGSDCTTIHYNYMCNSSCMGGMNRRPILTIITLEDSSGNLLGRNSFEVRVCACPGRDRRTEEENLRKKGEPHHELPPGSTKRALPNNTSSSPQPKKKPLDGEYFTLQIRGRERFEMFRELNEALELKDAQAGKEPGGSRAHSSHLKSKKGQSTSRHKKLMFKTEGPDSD
Method in brief: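 ARN8 melanoma cells stably carrying the p53-responsive pRGCΔfoslacZ reporter were exposed to inhibitors for 24 h, permeabilized with 0.3% Triton X-100 for 15 min, and given MUG substrate (final 80 μM). Fluorescence was read at 355/460 nm after 1 h. Data are mean ± SD of three independent experiments.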

[14] = molecular target: Cyclin-dependent kinase 1/cyclin B1 (Homo sapiens) (UniProt P06493+P14635); conditions: at 10 µM
Cyclin-dependent kinase 1/cyclin B1 (Homo sapiens), sequence (P06493 whole entry, looked up): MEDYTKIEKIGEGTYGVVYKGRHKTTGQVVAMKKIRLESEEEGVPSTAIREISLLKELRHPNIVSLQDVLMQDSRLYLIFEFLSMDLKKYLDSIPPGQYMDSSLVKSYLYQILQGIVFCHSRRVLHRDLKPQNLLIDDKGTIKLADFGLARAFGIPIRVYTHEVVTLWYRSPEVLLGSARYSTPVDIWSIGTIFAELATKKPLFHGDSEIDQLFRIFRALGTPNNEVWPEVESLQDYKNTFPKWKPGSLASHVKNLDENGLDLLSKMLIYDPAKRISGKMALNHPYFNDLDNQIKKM
Cyclin-dependent kinase 1/cyclin B1 (Homo sapiens), sequence (P14635 whole entry, looked up): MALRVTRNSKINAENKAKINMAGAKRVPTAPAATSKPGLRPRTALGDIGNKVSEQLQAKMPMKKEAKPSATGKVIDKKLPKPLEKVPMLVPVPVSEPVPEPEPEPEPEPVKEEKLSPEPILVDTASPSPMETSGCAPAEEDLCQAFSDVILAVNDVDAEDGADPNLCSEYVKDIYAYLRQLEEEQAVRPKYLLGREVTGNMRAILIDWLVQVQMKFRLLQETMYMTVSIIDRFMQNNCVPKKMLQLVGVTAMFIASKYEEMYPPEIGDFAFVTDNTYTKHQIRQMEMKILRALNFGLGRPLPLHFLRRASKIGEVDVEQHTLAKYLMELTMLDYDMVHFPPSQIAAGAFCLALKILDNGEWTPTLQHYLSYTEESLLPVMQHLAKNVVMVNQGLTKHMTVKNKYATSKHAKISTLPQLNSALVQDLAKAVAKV

inhibition [1]: 7% | inhibition [2]: 19% | inhibition [3]: 32% | inhibition [4]: 58% | inhibition [5]: inactive | inhibition [6]: inactive | inhibition [7]: inactive | inhibition [8]: inactive | Activity [13]: Active | inhibition [14]: 84%
Structure (SMILES): CC[C@H](CO)Nc1nc(NCc2ccccc2)c2[nH]nc(C(C)C)c2n1
IC50 (MCF7): 7.5 µM | IC50 (HBL-100): 11.3 µM | IC50 (BT-474): 8.5 µM | IC50 (U-266): 4.9 µM | IC50 (K562): 7.7 µM | IC50 (HL-60): 7.1 µM | IC50 (A549): 7.1 µM | Activity (RPMI-8226 [9]): Active | Activity (RPMI-8226 [10]): Active | Activity (RPMI-8226 [11]): Active | Activity (RPMI-8226 [12]): Active
